Measurements published in ChEMBL document CHEMBL1122443, “Synthesis and antitumor evaluation of selected 5,6-disubstituted 1(2)H-indazole-4,7-diones” (1983).
Activity calls are given as the source filed them. The calls are words filed in the database; no cut-off is given here.

Tests used:
Mus musculus [1] = test: Antitumor activity in CF1 mice bearing Ehrlich ascites carcinoma measured as percentage inhibition at 5 mg/kg; assay type: functional
Outline: (§1)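 Ehrlich ascites model in male CF1 mice (22–25 g): 2 × 10⁶ cells ip on day 0, ip dosing days 1–8, kill on day 9. Percent inhibition = 100 − [(treated volume × treated ascrit)/(control volume × control ascrit)]. Greater than 80% was taken as significant. Vehicle was 0.05% Tween 80, alone or with 5% absolute EtOH. 6-Mercaptopurine was the positive control.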

Mus musculus [2] = test: Antitumor activity in CF1 mice bearing Ehrlich ascites carcinoma measured as percentage inhibition at 8 mg/kg; assay type: functional; outline: as §1
Mus musculus [3] = test: Antitumor activity in CF1 mice bearing Ehrlich ascites carcinoma measured as survivors on day 9 at 3 mg/kg; 5/6; assay type: functional
Mus musculus [4] = test: Antitumor activity in CF1 mice bearing Ehrlich ascites carcinoma measured as ascites volume at 3 mg/kg; assay type: functional
Outline: (§2)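 Male CF1 mice (22–25 g) received 2 × 10⁶ Ehrlich carcinoma cells ip on day 0. Dosing was ip daily on days 1–8, with sacrifice on day 9. Ascites fluid volume per mouse and ascrit (packed cell volume) were measured for each group. Vehicle was 0.05% Tween 80, or 5% absolute EtOH in 0.05% Tween 80, used for both compound and control. 6-Mercaptopurine was the positive control.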

Mus musculus [5] = test: Antitumor activity in CF1 mice bearing Ehrlich ascites carcinoma measured as ascites volume at 5 mg/kg; assay type: functional; outline: as §2
Mus musculus [6] = test: Antitumor activity in CF1 mice bearing Ehrlich ascites carcinoma measured as ascites volume at 8 mg/kg; assay type: functional; outline: as §2
Mus musculus [7] = test: Antitumor activity in CF1 mice bearing Ehrlich ascites carcinoma measured as survivors on day 9 at 5 mg/kg; 4/6; assay type: functional
Mus musculus [8] = test: Antitumor activity in CF1 mice bearing Ehrlich ascites carcinoma measured as survivors on day 9 at 8 mg/kg; 4/6; assay type: functional
Mus musculus [9] = test: Antitumor activity in CF1 mice bearing Ehrlich ascites carcinoma measured as percentage inhibition at 3 mg/kg; IA= inactive; assay type: functional, organism-based; parameters: dose 3 mg/kg
Outline: (§3)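 In the Ehrlich ascites model, male CF1 mice (22–25 g) received 2 × 10⁶ cells ip on day 0 and compound ip on days 1–8, with a vehicle of 0.05% Tween 80 ± 5% EtOH. Ascites volume and ascrit were taken on day 9. % inhibition = 100 − [(vol × ascrit, treated)/(vol × ascrit, control)], with >80% taken as significant.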

Mus musculus [10] = test: Antitumor activity in CF1 mice bearing Ehrlich ascites carcinoma measured as percent ascrit packed cell volume at 3 mg/kg; assay type: functional; outline: as §2
Mus musculus [11] = test: Antitumor activity in CF1 mice bearing Ehrlich ascites carcinoma measured as percent ascrit packed cell volume at 5 mg/kg; assay type: functional; outline: as §2
Mus musculus [12] = test: Antitumor activity in CF1 mice bearing Ehrlich ascites carcinoma measured as percent ascrit packed cell volume at 8 mg/kg; assay type: functional; outline: as §2
Mus musculus [13] = test: Antitumor activity in CF1 mice bearing Ehrlich ascites carcinoma measured as ascites volume at 0.5 mg/kg; assay type: functional
Outline: (§4)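 Ehrlich ascites cells (2 × 10⁶) were implanted ip in male CF1 mice (22–25 g) on day 0. Dosing was ip on days 1–8 in 0.05% Tween 80 or 5% EtOH/0.05% Tween 80, with vehicle controls. Mice were killed on day 9, and ascites fluid volume per mouse was measured.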

Mus musculus [14] = test: Antitumor activity in CF1 mice bearing Ehrlich ascites carcinoma measured as percentage inhibition at 0.5 mg/kg; IA= inactive; assay type: functional, organism-based; parameters: dose 0.5 mg/kg; outline: as §3
Mus musculus [15] = test: Antitumor activity in CF1 mice bearing Ehrlich ascites carcinoma measured as percentage inhibition at 1 mg/kg; assay type: functional; outline: as §3
Mus musculus [16] = test: Antitumor activity in CF1 mice bearing Ehrlich ascites carcinoma measured as survivors on day 9 at 1 mg/kg; 6/6; assay type: functional
Mus musculus [17] = test: Antitumor activity in CF1 mice bearing Ehrlich ascites carcinoma measured as ascites volume at 1 mg/kg; assay type: functional; outline: as §4
Mus musculus [18] = test: Average days survived for treated / average days survived for control at 0.5 (mg/kg); 10.5/9.2; assay type: functional
Mus musculus [19] = test: Average days survived for treated / average days survived for control at 1 (mg/kg); 13.3/9.2; assay type: functional
Mus musculus [20] = test: Average days survived for treated / average days survived for control at 2 (mg/kg); 12.6/9.2; assay type: functional
Mus musculus [21] = test: Average days survived for treated / average days survived for control at 3 (mg/kg); 10.2/9.2; assay type: functional
Mus musculus [22] = test: Average days survived for treated / average days survived for control at 5 (mg/kg); 11/9.2; assay type: functional
Mus musculus [23] = test: Antitumor activity in CF1 mice bearing Ehrlich ascites carcinoma measured as survivors on day 9 at 5 mg/kg; 6/6; assay type: functional
Mus musculus [24] = test: Antitumor activity in CF1 mice bearing Ehrlich ascites carcinoma measured as percent ascrit packed cell volume at 1 mg/kg; assay type: functional
Outline: (§5)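 CF1 male mice (22–25 g) were inoculated ip with 2 × 10⁶ Ehrlich cells on day 0 and treated ip on days 1–8 in 0.05% Tween 80 or 5% EtOH/0.05% Tween 80 vehicle. On day 9 the mice were sacrificed, and the ascrit (packed cell volume) of the ascites fluid was determined.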

Mus musculus [25] = test: Antitumor activity in CF1 mice bearing Ehrlich ascites carcinoma measured as percent ascrit packed cell volume at 0.5 mg/kg; assay type: functional; outline: as §5
Mus musculus [26] = test: Anti tumor activity in mice bearing lymphocytic leukemia P-388 at 0.5 mg/kg; assay type: functional
Outline: (§6)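 Male BDF1 mice (20–23 g) were inoculated ip with 1 × 10⁶ P-388 leukemia cells on day 0. Compound was given ip once daily on days 1–14 in 0.05% Tween 80 vehicle, with a vehicle control group and 5-fluorouracil as positive control. Activity was scored as % T/C, average days survived treated/control, with >125% taken as significant.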

Mus musculus [27] = test: Anti tumor activity in mice bearing lymphocytic leukemia P-388 at 1 mg/kg; assay type: functional; outline: as §6
Mus musculus [28] = test: Anti tumor activity in mice bearing lymphocytic leukemia P-388 at 2 mg/kg; assay type: functional; outline: as §6
Mus musculus [29] = test: Anti tumor activity in mice bearing lymphocytic leukemia P-388 at 3 mg/kg; assay type: functional; outline: as §6
Mus musculus [30] = test: Anti tumor activity in mice bearing lymphocytic leukemia P-388 at 5 mg/kg; assay type: functional; outline: as §6
Mus musculus [31] = test: Anti tumor activity in mice bearing lymphocytic leukemia P-388 at 10 mg/kg; Toxic; assay type: functional, organism-based; parameters: dose 10 mg/kg; outline: as §6
Mus musculus [32] = test: Antitumor activity in CF1 mice bearing Ehrlich ascites carcinoma measured as survivors on day 9 at 0.5 mg/kg; 5/6; assay type: functional
Mus musculus [33] = test: Antitumor activity in CF1 mice bearing Ehrlich ascites carcinoma measured as percentage inhibition at 10 mg/kg; assay type: functional; outline: as §3
Mus musculus [34] = test: Antitumor activity in CF1 mice bearing Ehrlich ascites carcinoma measured as survivors on day 9 at 10 mg/kg; 5/6; assay type: functional
Mus musculus [35] = test: Antitumor activity in CF1 mice bearing Ehrlich ascites carcinoma measured as survivors on day 9 at 12 mg/kg; 0/6; assay type: functional
Mus musculus [36] = test: Average days survived for treated / average days survived for control at 1 (mg/kg); 10.8/9.2; assay type: functional
Mus musculus [37] = test: Antitumor activity in CF1 mice bearing Ehrlich ascites carcinoma measured as survivors on day 9 at 5 mg/kg; 5/5; assay type: functional
Mus musculus [38] = test: Antitumor activity in CF1 mice bearing Ehrlich ascites carcinoma measured as percent ascrit packed cell volume at 10 mg/kg; assay type: functional; outline: as §5
Mus musculus [39] = test: Antitumor activity in CF1 mice bearing Ehrlich ascites carcinoma measured as ascites volume at 10 mg/kg; assay type: functional; outline: as §4

## CC(=O)NC1=C(Cl)C(=O)c2c(cnn2C(C)=O)C1=O
Mus musculus [1]
  inhibition in vivo at 5 mg/kg: 95.6%
Mus musculus [2]
  inhibition in vivo at 8 mg/kg: 25.5%
Mus musculus [3]
  Survivors: 5
Mus musculus [4]
  ascites volume: 2.9 ml mouse-1
Mus musculus [5]
  ascites volume: 0.3 ml mouse-1
Mus musculus [6]
  ascites volume: 0.75 ml mouse-1
Mus musculus [7]
  Survivors: 4
Mus musculus [8]
  Survivors: 4
Mus musculus [9]
  inhibition: inactive
Mus musculus [10]
  packed cell volume: 45.5%
Mus musculus [11]
  packed cell volume: 5.9%
Mus musculus [12]
  packed cell volume: 31.7%

## O=C1C(N2CC2)=C(Cl)C(=O)c2n[nH]cc21
Mus musculus [1]
  inhibition in vivo at 5 mg/kg: 92.5%
Mus musculus [13]
  ascites volume: 0.38 ml mouse-1
Mus musculus [14]
  inhibition: inactive
Mus musculus [15]
  inhibition in vivo at 1 mg/kg: 95%
Mus musculus [16]
  Survivors: 6
Mus musculus [17]
  ascites volume: 0.32 ml mouse-1
Mus musculus [5]
  ascites volume: 0.15 ml mouse-1
Mus musculus [18]
  Average survival (days): 10.5
Mus musculus [19]
  Average survival (days): 13.3
Mus musculus [20]
  Average survival (days): 12.6
Mus musculus [21]
  Average survival (days): 10.2
Mus musculus [22]
  Average survival (days): 11
Mus musculus [23]
  Survivors: 6
Mus musculus [24]
  packed cell volume: 5.8%
Mus musculus [11]
  packed cell volume: 49.4%
Mus musculus [25]
  packed cell volume: 44%
Mus musculus [26]
  T/C: 114%
Mus musculus [27]
  T/C: 145%
Mus musculus [28]
  T/C: 137%
Mus musculus [29]
  T/C: 111%
Mus musculus [30]
  T/C: 120%
Mus musculus [31]
  T/C: Toxic
Mus musculus [32]
  Survivors: 5

## Cn1cc2c(n1)C(=O)C(Cl)=C(N1CC1)C2=O
Mus musculus [1]
  inhibition in vivo at 5 mg/kg: 83.7%
Mus musculus [15]
  inhibition in vivo at 1 mg/kg: 72.9%
Mus musculus [33]
  inhibition in vivo at 10 mg/kg: 96.3%
Mus musculus [16]
  Survivors: 6
Mus musculus [34]
  Survivors: 5
Mus musculus [35]
  Survivors: 0
Mus musculus [17]
  ascites volume: 0.8 ml mouse-1
Mus musculus [5]
  ascites volume: 0.7 ml mouse-1
Mus musculus [36]
  Average survival (days): 10.8
Mus musculus [37]
  Survivors: 5
Mus musculus [24]
  packed cell volume: 12.7%
Mus musculus [38]
  packed cell volume: 8.4%
Mus musculus [11]
  packed cell volume: 36.2%
Mus musculus [27]
  T/C: 117%
Mus musculus [39]
  ascites volume: 0.44 ml mouse-1
